# Measured values as given in ChEMBL document CHEMBL4334465, “SAR Studies on Aromatic Acylhydrazone-Based Inhibitors of Fungal Sphingolipid Synthesis as Next-Generation Antifungal Agents” (J Med Chem, 2019).
# Calls of active or inactive are those of the source. The rule behind the calls is not given here.
# Columns and labels:
# HepG2 = assay: Cytotoxicity against human HepG2 cells after 24 to 48 hrs by MTT assay; format: functional; conditions: read-out: LD50 (the source's name)
# Summary of the method: (§1)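 A549 and HepG2 kept in DMEM with 10% FBS and 1% pen-strep. At passage 7, seeded at 10⁵ cells/well and allowed to adhere 14 h. Compound added at 0.03–128 μg/mL, untreated wells as controls. Incubation 37°C, 5% CO₂ for 24 or 48 h. MTT (5 mg/mL in PBS) added for 4 h, formazan dissolved in DMSO, OD570.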
# [1] = Selectivity index, ratio of LD50 for human A549 cells to MIC80 for Cryptococcus neoformans H99; format: toxicity; conditions: read-out: Selectivity Index
# Summary of the method: (§2)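 SI = LD₅₀/MIC₈₀. Cytotoxicity: A549 or HepG2 cells (DMEM, 10% FBS, passage 7, 10⁵ cells/well) adhered 14 h, then exposed to 0.03–128 μg/mL for 24 or 48 h at 37°C, 5% CO₂; MTT 4 h, formazan dissolved in DMSO, read at 570 nm. MIC₈₀ against C. neoformans from broth microdilution in HEPES-buffered YNB, pH 7.0.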
# A549 = assay: Cytotoxicity against human A549 cells after 24 to 48 hrs by MTT assay; format: functional; conditions: read-out: LD50 (the source's name); summary of the method: as §1
# Cryptococcus neoformans [2] = assay: Fungicidal activity against Cryptococcus neoformans H99 measured after 12 hrs by time-kill assay; format: functional, var grubii H99
# Summary of the method: (§3)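 Overnight C. neoformans washed in PBS and resuspended in HEPES-buffered YNB, pH 7.4. 2 × 10⁴ cells exposed to a range of drug concentrations in 10 mL with 0.5% DMSO final, at 37°C, 5% CO₂, shaking at 200 rpm. Aliquots sampled over 96 h, diluted and plated on YPD; CFU counted after 48 h at 30°C.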
# Cryptococcus neoformans [3] = assay: Antifungal activity against Cryptococcus neoformans H99 measured after 24 to 72 hrs; format: functional; conditions: var grubii H99
# Summary of the method: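 Modified CLSI broth microdilution with inoculum per M27A3. Compounds were serially diluted 32 to 0.03 μg/mL. Media: C. neoformans in HEPES-buffered YNB without amino acids (pH 7.0, 2% glucose); Candida strains in YNB without ammonium sulfate or amino acids plus 1% asparagine (pH 7.0, 2% glucose); A. fumigatus in RPMI (pH 7.0, 2% glucose).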
# Cryptococcus neoformans [4] = assay: Fungistatic activity against Cryptococcus neoformans H99 by time-kill assay; format: functional, organism-based; conditions: var grubii H99; summary of the method: as §3
# [5] = Selectivity index, ratio of LD50 for human HepG2 cells to MIC80 for Cryptococcus neoformans H99; format: toxicity; conditions: read-out: Selectivity Index; summary of the method: as §2
# Cryptococcus neoformans [6] = assay: Fungicidal activity against Cryptococcus neoformans H99 measured after 96 hrs by time-kill assay; format: functional, var grubii H99; summary of the method: as §3
# Cryptococcus neoformans [7] = assay: Fungicidal activity against Cryptococcus neoformans H99 measured after 72 hrs by time-kill assay; format: functional, var grubii H99; summary of the method: as §3
# Cryptococcus neoformans [8] = assay: Fungicidal activity against Cryptococcus neoformans H99 measured after 6 hrs by time-kill assay; format: functional, var grubii H99; summary of the method: as §3
Compound,CC50 (HepG2),selectivity ratio [1],CC50 (A549),MFC100 (Cryptococcus neoformans [2]),MIC80 (Cryptococcus neoformans [3]),Activity (Cryptococcus neoformans [4]),selectivity ratio [5],MFC100 (Cryptococcus neoformans [6]),MFC100 (Cryptococcus neoformans [7]),MFC100 (Cryptococcus neoformans [8])
O=C(N/N=C/c1cc(Br)cc(Br)c1O)c1ccc(C(F)(F)F)cc1,8 µg/mL,33.3,4 µg/mL,1 µg/mL,0.12 µg/mL,–,–,–,–,–
O=C(N/N=C/c1c(O)ccc2ccccc12)c1ccc(Br)c(Br)c1,16 µg/mL,33.3,4 µg/mL,–,0.12 µg/mL,Active,133,–,–,–
O=C(N/N=C/c1cc(Br)cc(Br)c1O)c1cccc(OC(F)F)c1,16 µg/mL,133,16 µg/mL,–,0.12 µg/mL,–,133,0.25 µg/mL,–,–
N#Cc1ccc(C(=O)N/N=C/c2cc(Br)cc(Br)c2O)cc1,16 µg/mL,1070,64 µg/mL,–,0.06 µg/mL,–,267,–,1 µg/mL,–
O=C(N/N=C/c1cc(C(F)(F)F)ccc1O)c1cccc(Br)c1,16 µg/mL,32,16 µg/mL,–,0.5 µg/mL,Active,32,–,–,–
O=C(N/N=C/c1cc(Br)ccc1O)c1ccc(OC(F)(F)F)cc1F,8 µg/mL,128,64 µg/mL,–,0.5 µg/mL,–,16,–,0.5 µg/mL,–
O=C(N/N=C/c1cc(Br)ccc1O)c1ccc(OC(F)F)cc1,16 µg/mL,128,32 µg/mL,–,0.25 µg/mL,–,64,–,2 µg/mL,–
O=C(N/N=C/c1cc(Br)cc(Br)c1O)c1ccc(OC(F)F)cc1,16 µg/mL,133,16 µg/mL,–,0.12 µg/mL,–,133,–,–,1 µg/mL
O=C(N/N=C/c1cc(F)ccc1O)c1ccc(Br)cc1,16 µg/mL,8,8 µg/mL,–,1 µg/mL,–,16,4 µg/mL,–,–
O=C(N/N=C/c1cccc(Cl)c1O)c1cccc(C(F)(F)F)c1,32 µg/mL,32,32 µg/mL,–,1 µg/mL,–,32,2 µg/mL,–,–
O=C(N/N=C/c1cc(Cl)ccc1O)c1cc(Br)cc(Br)c1,16 µg/mL,133,16 µg/mL,1 µg/mL,0.12 µg/mL,–,133,–,–,–
O=C(N/N=C/c1ccc(Br)cc1O)c1cc(Br)ccc1Br,16 µg/mL,267,32 µg/mL,–,0.12 µg/mL,–,133,–,–,0.25 µg/mL
O=C(N/N=C/c1cc(Br)cc(Br)c1O)c1ccc(OC(F)(F)F)cc1,16 µg/mL,128,64 µg/mL,–,0.5 µg/mL,–,32,–,4 µg/mL,–
CN(C)c1ccc(C(=O)N/N=C/c2cc(Br)cc(Br)c2O)cc1,16 µg/mL,32,16 µg/mL,–,0.5 µg/mL,Active,32,–,–,–
O=C(N/N=C/c1ccc(Br)cc1O)c1ccc(Br)cc1,32 µg/mL,267,16 µg/mL,–,0.06 µg/mL,–,533,0.25 µg/mL,–,–
O=C(N/N=C/c1ccc(Br)cc1O)c1ccc(Br)c(Br)c1,8 µg/mL,33.3,4 µg/mL,–,0.12 µg/mL,–,66.6,–,0.5 µg/mL,–
O=C(N/N=C/c1cc(Cl)cc(Cl)c1O)c1ccc(Br)cc1Br,64 µg/mL,128,128 µg/mL,–,1 µg/mL,–,64,–,–,0.5 µg/mL
O=C(N/N=C/c1cccc(Br)c1O)c1cccc(F)c1,16 µg/mL,16,16 µg/mL,2 µg/mL,1 µg/mL,–,16,–,–,–
O=C(N/N=C/c1cc(Br)ccc1O)c1ccccc1C(F)(F)F,16 µg/mL,16,16 µg/mL,–,1 µg/mL,–,16,–,1 µg/mL,–
O=C(N/N=C/c1cc(OC(F)(F)F)ccc1O)c1ccc(Br)cc1,64 µg/mL,64,16 µg/mL,–,0.25 µg/mL,–,256,–,1 µg/mL,–
O=C(N/N=C/c1cc(Br)ccc1O)c1ccc(Br)c(Br)c1,8 µg/mL,32,8 µg/mL,–,0.25 µg/mL,–,32,–,1 µg/mL,–
O=C(N/N=C/c1cc(Br)ccc1O)c1ccc(OC(F)(F)F)cc1,16 µg/mL,66.6,4 µg/mL,1 µg/mL,0.06 µg/mL,–,267,–,–,–
O=C(N/N=C/c1cc(Br)ccc1O)c1cc(Br)cc(Br)c1,16 µg/mL,267,16 µg/mL,–,0.06 µg/mL,Active,267,–,–,–
Cc1ccc(O)c(/C=N/NC(=O)c2ccc(Br)c(Br)c2)c1,16 µg/mL,133,16 µg/mL,–,0.12 µg/mL,–,133,–,0.5 µg/mL,–
O=C(N/N=C/c1cc(Br)cc(Br)c1O)c1cnc2ccccc2c1,32 µg/mL,128,32 µg/mL,–,0.25 µg/mL,Active,128,–,–,–
CN(C)c1ccc(C(=O)N/N=C/c2ccc(Br)cc2O)cc1,16 µg/mL,64,16 µg/mL,–,0.25 µg/mL,Active,64,–,–,–
O=C(N/N=C/c1cc(Cl)ccc1O)c1ccc(Br)cc1Br,64 µg/mL,256,64 µg/mL,1 µg/mL,0.25 µg/mL,–,256,–,–,–
O=C(N/N=C/c1cc(F)ccc1O)c1ccc(Br)cc1Br,16 µg/mL,16,16 µg/mL,–,1 µg/mL,–,16,2 µg/mL,–,–
